Hits are enriched below; roughly 2.9% of the tested compounds scored in any of these assays.
Kir21 inh – inhibitors of mouse Kir2.1 inward-rectifier potassium channel | Inward rectifier potassium channel 2 (Mus musculus), P35561 | HEK293-Kir2.1, FluxOR thallium flux fluorescence; active compounds read low | B-score at 10 µM | 310,000 compounds, 0.85% hits | AID 1672, 2009;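 active = fluorescence ratio B-score at or below minus 3 SD of library scores, with starting-brightness B-score within 2 SD, cut at about -4.2 in these data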;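 note: channel flux triggered by added potassium and thallium sulfate stimulus; B-score of peak minus minimum fluorescence over baseline after thallium stimulus; more negative B-score means stronger Kir2.1 block with less thallium influx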
Target sequence (P35561 whole entry, looked up): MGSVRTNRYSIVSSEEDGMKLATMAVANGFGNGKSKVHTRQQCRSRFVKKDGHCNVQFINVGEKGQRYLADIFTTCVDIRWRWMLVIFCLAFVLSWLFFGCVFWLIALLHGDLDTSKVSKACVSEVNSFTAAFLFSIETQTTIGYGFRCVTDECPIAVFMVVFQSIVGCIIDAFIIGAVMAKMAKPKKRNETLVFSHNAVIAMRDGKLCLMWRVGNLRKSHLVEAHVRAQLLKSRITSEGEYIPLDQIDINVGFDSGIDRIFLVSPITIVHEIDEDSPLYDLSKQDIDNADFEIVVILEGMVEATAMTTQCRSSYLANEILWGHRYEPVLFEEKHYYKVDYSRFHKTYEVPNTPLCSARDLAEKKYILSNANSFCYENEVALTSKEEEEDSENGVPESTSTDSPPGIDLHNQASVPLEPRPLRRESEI
TRPC4 potent – positive allosteric modulators of TRPC4, primary screen, cell-based, mouse TRPC4beta, HEK293 mu-opioid, Fluo-4 calcium; B-score at 10 µM; Short transient receptor potential channel 4 (Mus musculus), Q9QUQ5; DAMGO EC20, Fluo-4 Ca2+ flux; active compounds read high; AID 2227, 2009; 310,000 compounds, 0.42% hits;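 active = B-score of calcium response area above 5 SD of library B-scores, with initial fluorescence ratio within 5 SD of library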;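 note: B-score of integrated fluorescence ratio over time as area under calcium response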
TRPC6 inh – mouse TRPC6 channel inhibitors, primary screen, cell-based, HEK293, membrane potential dye; Short transient receptor potential channel 6 (Mus musculus), Q61143; ACh-evoked depolarization; active compounds read low; B-score at 10 µM; 310,000 compounds, 1.1% hits; AID 2553, 2010;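 active = B-score under library mean minus 3 SD, initial fluorescence not abnormally high, positive integrated signal ratio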;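 note: B-score derived from integrated fluorescence ratio over the kinetic read; more negative B-score means stronger inhibition of depolarization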
TRPC6 act – mouse TRPC6 channel activators, primary screen, cell-based, HEK293, membrane potential dye; Short transient receptor potential channel 6 (Mus musculus), Q61143; HEK293-TRPC6 membrane potential dye fluorescence; active compounds read high; B-score at 10 µM; 310,000 compounds, 0.13% hits; AID 2550, 2010;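 active = B-score of the integrated fluorescence ratio above library mean plus 3 SD, and starting fluorescence ratio within library mean plus 5 SD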;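 note: higher score means more depolarization so channel activation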
TRPC4 block – inhibitors of mouse TRPC4 channel, primary screen, Fluo4 calcium, HEK293 TRPC4beta/mu-opioid cells | AID 2247, 2010 | DAMGO-evoked Fluo4 calcium flux; active compounds read low | 300,000 compounds, 0.39% hits | Short transient receptor potential channel 4 (Mus musculus), Q9QUQ5 | B-score at 10 µM;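 active = B-score over 3 SD under the library average, no early fluorescence shift, positive overall ratio signal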
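test system = HEK293 cells with stable TRPC4beta plus mu-opioid receptor expression | detection = Fluo4 Ca2+ flux fluorescence | read-out = integrated fluorescence ratio relative to baseline, converted to per-well B score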
TRPC4 act – activators of mouse TRPC4 channel, primary screen, Fluo4 calcium, HEK293 TRPC4beta/mu-opioid cells; AID 2237, 2010; B-score at 10 µM; Fluo4 calcium fluorescence; active compounds read high; Short transient receptor potential channel 4 (Mus musculus), Q9QUQ5; 310,000 compounds, 0.49% hits;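 active = B-score above 5 SD of library B-scores, and initial fluorescence ratio not above library mean plus 5 SD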;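 note: positive B-score marks a calcium rise read as TRPC4 activation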
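Assay system – TRPC4beta and mu-opioid receptor HEK293 stable cells · Measured by – Fluo4 fluorescence, kinetic · Schedule – dye loading 45 min room temperature, 110 s kinetic read · Read-out – B-scored integrated calcium fluorescence ratio · Controls – buffer and maximal DAMGO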
TRPC4 sel inh 2 – mouse TRPC4 off-target activity of TRPC6 inhibitors, second screen. shares compounds with TRPC6 inh. HEK293 TRPC4/MOR, membrane potential dye fluorescence; channel activated by saturating DAMGO dose. inhibition, % at 10 µM. 920 compounds, 42% hits. AID 2776;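 active = compounds whose fluorescence signal differed from control wells by over 3 SD, either direction, in both duplicate plates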
TRPC4 spec – mouse TRPC4 modulation by TRPC6 hits, confirmation, selectivity assay for TRPC6 inhibitor project, cell-based, HEK293 TRPC4/mu-opioid, membrane potential dye | 920 compounds, 61% hits | activity change, negative = inhibition, % at 10 µM | membrane potential fluorescence | shares compounds with TRPC6 inh;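 active = rise or fall in signal beyond 3 SD of buffer-only wells in both replicate plates, either sign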;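 note: integrated kinetic ratio of fluorescence range over baseline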
HEK293 MPD ctr 2-1 – nonspecific membrane potential effects, parental HEK293, confirmation, counter-screen for TRPC6 inhibitor project, cell-based, second counter screen | parental HEK293 membrane potential dye fluorescence; maximal acetylcholine challenge after compound addition | shares compounds with TRPC6 inh | signal change vs control, % at 10 µM | 920 compounds, 31% hits;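 active = membrane potential signal moving either way by over 3 SD of the maximum-effect control, in both duplicate plates, meaning non-specific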
HEK293 MPD ctr-1 – membrane potential modulation in parental HEK293, confirmation, counter-screen for TRPC6 inhibitor project, cell-based | shares compounds with TRPC6 inh | parental HEK293 membrane potential dye fluorescence | membrane potential signal change, % at 10 µM | 920 compounds, 60% hits | AID 2780, 2010;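 active = membrane potential signal shifting up or down by more than 3 SD of buffer-only wells, on both duplicate plates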
HEK293 MPD ctr-2 – parental HEK293 membrane potential modulation, confirmation, counter-screen for TRPC6 modulator project, cell-based | shares compounds with TRPC6 inh | membrane potential dye fluorescence | membrane potential signal change, % at 10 µM | 2,400 compounds, 51% hits;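 active = membrane potential signal moves up or down beyond 5 SD from buffer-only wells, on both duplicate plates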
HEK293 MPD ctr 2-2 – second check of TRPC6 modulator effects in parental HEK293 cells; shares compounds with TRPC6 inh; membrane potential dye fluorescence; after compound, maximal acetylcholine stimulation; inhibition, % at 10 µM; 2,400 compounds, 14% hits; AID 488926;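 active = membrane potential signal drops by more than 5 SD from the mean control signal, in both duplicate plates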;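 note: plate controls were acetylcholine ECmax control wells for no effect and buffer only wells for full effect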
TRPC4/MOR mod – TRPC4 modulation by TRPC6 hit compounds, confirmation, selectivity assay for TRPC6 modulator project, cell-based, HEK293 TRPC4/mu-opioid, membrane potential dye, mouse | shares compounds with TRPC6 inh | membrane potential fluorescence | percent change from control (negative = decrease, positive = increase), % at 10 µM | 2,400 compounds, 69% hits;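 active = membrane potential signal moved up or down beyond 5 SD of buffer control wells, in both duplicate plates, actives on both sides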;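 note: plate controls were assay buffer wells for no effect and DAMGO maximal-effect wells for full effect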
TRPC4/MOR inh 2 – mouse TRPC4 off-target activity of TRPC6 modulators, second screen; shares compounds with TRPC6 inh; HEK293 TRPC4/mu-opioid, membrane potential dye fluorescence; stimulated with maximal-effect DAMGO; inhibition, % at 10 µM; 2,400 compounds, 55% hits; AID 488928;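 active = drop in membrane potential signal beyond 5 SD of the control wells in both duplicate plates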;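 note: TRPC4 counter screen for TRPC6 hits run under conditions tuned for TRPC6 not TRPC4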
TRPC6 block conf – mouse TRPC6 channel inhibitors, confirmation, HEK293 cells, membrane potential dye, duplicate; shares compounds with TRPC6 inh; ACh-evoked depolarization; inhibition, % at 10 µM; 3,300 compounds, 43% hits; AID 488960, 2010;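 active = fluorescence ratio falls more than 5 SD below the full-stimulation control mean, in both duplicate runs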;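 note: integrated fluorescence ratio of peak minus minimum over baseline after agonist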
TRPC6 act confirm – mouse TRPC6 channel activators, confirmation, HEK293 cells, membrane potential dye, duplicate. shares compounds with TRPC6 inh. HEK293-TRPC6 membrane potential dye fluorescence, FDSS. activation, % at 10 µM. 2,800 compounds, 11% hits. AID 488961, 2010;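 active = ratio signal rise beyond 5 SD above unstimulated control wells' mean, seen in both duplicate runs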;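 note: plate controls were buffer EC0 wells for no effect and acetylcholine ECmax response for full effect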
Active calls of the source: *; i = inactive; x = no result shown.

SMILES	Kir21 inh	TRPC4 potent	TRPC6 inh	TRPC6 act	TRPC4 block	TRPC4 act	HEK293 MPD ctr-2	HEK293 MPD ctr 2-2	TRPC4/MOR mod	TRPC4/MOR inh 2	TRPC6 block conf	TRPC6 act confirm	others
CCN(CC)CCCNC(=O)C1CCC(CNS(=O)(=O)c2c(C)cc(C)cc2C)CC1 (centres undefined)	-2.88	i	i	i	i	i	x	x	x	x	x	x
O=C(CSc1nnc2scc(-c3ccccc3)n12)N1CCCc2ccccc21	0.52	i	i	i	i	i	x	x	x	x	x	x
CCOC(=O)C1=C(C)OC(N)=C(C#N)C1c1cc2c(cc1Br)OCO2 (centres undefined)	-1.27	i	-5.17*	i	i	i	i	i	i	i	i	i
CC(NCc1ccc(N(C)C)cc1)C1CC2CCC1C2 (centres undefined)	-1.58	i	-6.55*	i	i	i	231.0%*	70.0%*	51.0%*	60.5%*	77.0%*	x
CCOC(=O)c1sc(=S)n(CC)c1NC(=O)C1CC1	-1.51	i	i	i	i	i	x	x	x	x	x	x
CCOC(=O)C1CCN(C(c2cc3ccc(C)c(C)c3[nH]c2=O)c2nnnn2C2CCCCC2)CC1 (centres undefined)	-0.01	i	-8.83*	i	i	i	x	x	x	x	i	x	TRPC4 sel inh 2=i;TRPC4 spec=i;HEK293 MPD ctr 2-1=i;HEK293 MPD ctr-1=i
N=c1sccn1CC(=O)Nc1cccc(Oc2ccccc2)c1	-4.26*	i	-5.71*	i	i	i	i	i	i	81.5%*	51.5%*	i
Cc1cc(=O)n2c3ccccc3n(CC(O)CN3CCN(Cc4ccccc4)CC3)c2c1C#N (centres undefined)	-1.28	i	-9.51*	i	i	i	-157.0%*	i	-36.0%*	65.0%*	i	i
CCN1CCCC1CNC(=O)c1ccc(Sc2ccc(F)cc2)c([N+](=O)[O-])c1 (centres undefined)	-1.83	i	-8.15*	i	i	i	i	i	i	55.5%*	51.5%*	i
CCN1CCCC1CNS(=O)(=O)c1ccc(F)c(Cl)c1 (centres undefined)	-0.93	i	i	i	i	i	x	x	x	x	x	x
Clc1ccc(-c2nc(NCCCN3CCOCC3)c3ccccc3n2)cc1	-3.06	i	-6.65*	i	i	i	x	x	x	x	61.1%*	i	TRPC4 sel inh 2=71.5%*;TRPC4 spec=-23.8%*;HEK293 MPD ctr 2-1=i;HEK293 MPD ctr-1=-328.0%*
O=[N+]([O-])c1ccc(-c2ccc(/C=N/O)o2)cc1	-0.08	i	i	i	i	i	x	x	x	x	x	x
CN1CCN(c2nc(-c3ccccn3)nc3ccccc23)CC1	0.4	i	-15.7*	i	i	i	-427.5%*	81.5%*	-69.5%*	72.0%*	73.5%*	i
Cc1ncccc1C(=O)N1CCCC(CNC(=O)c2ccc(-c3ccccc3)cc2)C1 (centres undefined)	-1.42	i	i	i	i	i	x	x	x	x	x	x
Cc1ccc(O)c(Nc2nc(-c3ccccc3)nc3ccccc23)c1	-0.07	i	i	i	i	i	x	x	x	x	x	x
CCc1ccc(NS(=O)(=O)c2ccc3c(c2)CCN3C(=O)CCC(=O)O)cc1	0.93	i	i	i	i	i	x	x	x	x	x	x
COc1ccc(S(=O)(=O)N2CCC(N3CCCC3)CC2)cc1	0.05	i	i	i	i	i	x	x	x	x	x	x
CCOC(=O)c1c[nH]c2c(C)ccc(Cl)c2c1=O	0.77	i	-7.62*	i	i	i	-303.0%*	i	-41.5%*	53.0%*	60.0%*	i
Cc1ccc2nc(NCCCN3CCOCC3)c(C=NCCCN3CCOCC3)c(=O)n2c1	-2.23	i	-8.91*	i	i	i	-350.5%*	79.5%*	-66.5%*	53.0%*	63.5%*	i
CN(CCO)c1cc(NCCCN2CCC(Cc3ccccc3)CC2)c2nonc2c1[N+](=O)[O-]	-1.16	i	i	i	i	i	x	x	x	x	x	x
CCn1c(SCC(=O)Nc2ccc(OC)c(OC)c2)nnc1-c1ccco1	-1.66	i	i	i	i	i	x	x	x	x	x	x
Cc1ccc(C)c(NC(=O)CSc2nnc(CCNC(=O)OC(C)(C)C)o2)c1	0.38	i	i	i	i	i	x	x	x	x	x	x
Cc1nnc(SCCn2c(N3CCN(C)CC3)nc3c2c(=O)n(C)c(=O)n3C)s1	-3.63	i	-13*	i	i	i	-231.0%*	96.5%*	-35.0%*	59.0%*	72.0%*	i
Fc1ccc(NC(=S)NC2CC3CCCC(C2)N3Cc2cccs2)cc1 (centres undefined)	-2.07	i	i	i	i	i	x	x	x	x	x	x

Source: PubChem BioAssay (Johns Hopkins Ion Channel Center)
